Measurements: publication PMC5723699 (Pharmacology Research & Perspectives, 2017)
In brackets after ≈: the same amount, converted by molar mass.

What was measured:
[1] = Part A single ascending dose blood pharmacokinetics; format: in vivo, human
[2] = Analysis of metabolism in blood, plasma, urine and bile; format: in vivo, human
In short: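 Oral dosing in healthy volunteers. Urine collected at various time points. Bile sampled by Entero-Test in one Part B cohort on Days −1 and 7, about 2 h after the morning dose. Blood/water, plasma, urine and bile analysed for relative levels of parent drug and metabolites.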

CYP3A4 = experiment: Plasma 4β-hydroxycholesterol-to-cholesterol ratio as marker of CYP3A4 induction; details: following 14 days of dosing
Safety and tolerability = details: for Subjects with drug‐related AEs / Application‐site erythema / Catheter‐site erythema / Contact dermatitis / Headache / Nasopharyngitis / Rash / Subjects with any AE: Part B; for Application‐site erythema / Catheter‐site erythema / Contact dermatitis / Headache / Nasopharyngitis / Rash / Subjects with any AE: 14 days (n = 9)
RIPK1 = target: T1, RIPK1 (Homo sapiens, UniProt Q13546); experiment: RIPK1 target engagement; format: in vivo; details: Part A
T1 sequence (Q13546 1-671): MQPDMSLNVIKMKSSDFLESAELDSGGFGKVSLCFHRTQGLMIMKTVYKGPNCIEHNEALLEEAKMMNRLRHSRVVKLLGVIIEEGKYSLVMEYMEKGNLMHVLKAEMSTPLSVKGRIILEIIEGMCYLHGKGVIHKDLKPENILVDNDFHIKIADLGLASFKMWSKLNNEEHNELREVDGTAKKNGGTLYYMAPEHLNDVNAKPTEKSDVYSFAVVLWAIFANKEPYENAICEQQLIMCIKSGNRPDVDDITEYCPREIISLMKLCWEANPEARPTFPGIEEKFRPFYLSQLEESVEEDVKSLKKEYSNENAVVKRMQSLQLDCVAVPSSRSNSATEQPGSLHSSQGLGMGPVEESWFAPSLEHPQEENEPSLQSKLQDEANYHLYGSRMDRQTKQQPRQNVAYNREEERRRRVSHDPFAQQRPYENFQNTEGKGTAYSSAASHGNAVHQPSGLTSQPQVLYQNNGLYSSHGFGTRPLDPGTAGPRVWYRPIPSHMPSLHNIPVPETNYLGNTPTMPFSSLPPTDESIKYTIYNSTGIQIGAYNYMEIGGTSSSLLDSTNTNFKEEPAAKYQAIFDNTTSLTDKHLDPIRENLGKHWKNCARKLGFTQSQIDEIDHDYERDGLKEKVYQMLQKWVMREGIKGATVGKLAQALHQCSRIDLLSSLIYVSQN

Part B repeat-dose = format: in vivo, human; details: for AUC: male, human, in vivo, po, AUC0‐tau, plasma, oral, geometric mean (% CV)
MIP‐1α = experiment: Ex vivo whole blood challenge assay; format: cell-based, human

CN1C(=O)[C@@H](NC(=O)c2nnc(Cc3ccccc3)[nH]2)COc2ccccc21 [GSK2982772]
Time to C max ([1]; blood, single dose 10 mg capsule, fasted): 1.5 h | Median time to C max ([1]; blood, single dose 0.1, 0.5 and 2.5 mg in solution, fasted): ≤ 1 h | Time to C max ([1]; blood, single dose 120 mg capsule, fasted): 2.5 h | Dose linearity of kinetics ([1]; dose range 0.1‐120 mg): approximately linear kinetics | half-life ([1]; male, human, whole blood, oral): ~360 min | Unchanged drug in urine ([2]; in vivo): trace levels | Unchanged drug in blood and plasma extracts ([2]; single and repeat oral dosing, together with N‐glucuronide metabolite): major circulating drug‐related components | CYP3A4 induction (CYP3A4): no evidence of CYP3A4 induction | Drug‐related AEs (total number) (Safety and tolerability; Part A, reported in 2 subjects, all of mild intensity): 3 | Subjects with drug‐related AEs (Safety and tolerability; 20 mg QD group): 3 subjects | Application‐site erythema (Safety and tolerability; 20 mg QD): 0 n (%) | Catheter‐site erythema (Safety and tolerability; 20 mg QD): 0 n (%) | Contact dermatitis (Safety and tolerability; 20 mg QD): 1 (11) n (%) | Headache (Safety and tolerability; 20 mg QD): 4 (44) n (%) | Nasopharyngitis (Safety and tolerability; 20 mg QD): 0 n (%) | Rash (Safety and tolerability; 20 mg QD): 0 n (%) | Subjects with any AE (Safety and tolerability; 20 mg QD): 7 (78) n (%) | Subjects with drug‐related AEs (Safety and tolerability; 60 mg BID group): 4 subjects | Application‐site erythema (Safety and tolerability; 60 mg BID): 0 n (%) | Catheter‐site erythema (Safety and tolerability; 60 mg BID): 2 (22) n (%) | Contact dermatitis (Safety and tolerability; 60 mg BID): 5 (56) n (%) | Headache (Safety and tolerability; 60 mg BID): 3 (33) n (%) | Nasopharyngitis (Safety and tolerability; 60 mg BID): 1 (11) n (%) | Rash (Safety and tolerability; 60 mg BID): 1 (11) n (%) | Subjects with any AE (Safety and tolerability; 60 mg BID): 9 (100) n (%) | Application‐site erythema (Safety and tolerability; 60 mg QD): 0 n (%) | Catheter‐site erythema (Safety and tolerability; 60 mg QD): 1 (11) n (%) | Contact dermatitis (Safety and tolerability; 60 mg QD): 3 (33) n (%) | Headache (Safety and tolerability; 60 mg QD): 0 n (%) | Nasopharyngitis (Safety and tolerability; 60 mg QD): 0 n (%) | Rash (Safety and tolerability; 60 mg QD): 3 (33) n (%) | Subjects with any AE (Safety and tolerability; 60 mg QD): 6 (67) n (%) | Application‐site erythema (Safety and tolerability; 120 mg BID): 2 (22) n (%) | Catheter‐site erythema (Safety and tolerability; 120 mg BID): 0 n (%) | Contact dermatitis (Safety and tolerability; 120 mg BID): 0 n (%) | Headache (Safety and tolerability; 120 mg BID): 1 (11) n (%) | Nasopharyngitis (Safety and tolerability; 120 mg BID): 3 (33) n (%) | Rash (Safety and tolerability; 120 mg BID): 0 n (%) | Subjects with any AE (Safety and tolerability; 120 mg BID): 6 (67) n (%) | AEs involving clinical laboratory or electrocardiogram abnormalities (Safety and tolerability; any part of the study): no AEs involving clinical laboratory abnormalities or electrocardiogram abnormalities were reported | Serious AEs, suicidality or deaths (Safety and tolerability; any part of the study): No serious AEs, suicidality or deaths were reported | Overall safety and tolerability (Safety and tolerability; single and repeat doses, healthy adult male volunteers): generally safe and well tolerated | Vital signs, physical, neurological examinations, respiratory assessments (Safety and tolerability; whole study): no clinically significant abnormal findings | Percent TE (RIPK1; 1.5 hours postdose, single doses of 10 mg and above): > 90% | Percent TE (>90% level) (RIPK1; 8 hours postdose, single doses of 40 mg and above): sustained | Percent TE (RIPK1; 48 hours postdose, all dose groups): negligible | AUC (Part B repeat-dose; 20 mg, 20 mg QD, Day 1): 1160 ng·h/mL | AUC (Part B repeat-dose; 20 mg, 20 mg QD, Day 14): 1140 ng·h/mL | AUC (Part B repeat-dose; 60 mg, 60 mg BID, Day 1): 4330 ng·h/mL | AUC (Part B repeat-dose; 60 mg, 60 mg BID, Day 14): 3100 ng·h/mL | AUC (Part B repeat-dose; 60 mg, 60 mg QD, Day 14): 2590 ng·h/mL | AUC (Part B repeat-dose; 120 mg, 120 mg BID, Day 1): 7050 ng·h/mL | AUC (Part B repeat-dose; 120 mg, 120 mg BID, Day 14): 6990 ng·h/mL | Attainment of steady state (trough plasma predose concentration Days 2 to 14) (Part B repeat-dose; repeat dosing): reached a plateau by Day 2 | IC50 (MIP‐1α; Homo sapiens, read-out: Concentration needed to elicit a half‐maximal response in all assays, all assays (MIP‐1α, MIP‐1β, TE)): ~1.4 ng/mL (≈ 3.71 nM) | Inhibition (mean of MIP‐1α and MIP‐1β) (MIP‐1α; Part B Day 14, 60 mg and 120 mg BID, out to 24 hours posttreatment): maximal inhibition | Inhibition (mean of MIP‐1α and MIP‐1β) (MIP‐1α; Part B Day 14, 1.5 hours and 8 hours postdose, all treatment groups): maximal inhibition
